Test results reported in ChEMBL document CHEMBL3351994, “Synthesis and biological evaluation of novel millepachine derivatives as a new class of tubulin polymerization inhibitors” (J Med Chem, 2014).

Columns and labels:
Mus musculus [1] = test: Toxicity in human HepG2 cells xenografted Balb/C mouse assessed as body weight changes at 5 mg/kg, iv dosed every 2 days for 11 days; assay type: organism-based; set-up: dose 5 mg/kg, route intravenous; conditions: in vivo
How it was run: (§1)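 Xenografts: 5 × 10^6 tumour cells injected sc in right armpit/flank of 5−6-week-old female mice; at 100 mm3 tumour volume, randomized (6 per group) and dosed in vehicle of 2.5% Tween-80 and 2.5% ethanol; body weights and caliper tumour volumes recorded every 2 days, toxicity signs and mortality daily.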

HepG2 [2] = test: Antitumor activity against human HepG2 cells xenografted in Balb/C mouse assessed as tumor mass changes at 5 mg/kg, iv dosed every 2 days for 11 days; assay type: functional
How it was run: (§2)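 Female Balb/c or athymic nude mice, 5–6 weeks old. 5 × 10^6 cells in HBSS implanted sc in the right flank/armpit. Treatment began at tumor volume 100 mm3, 6 mice per group; vehicle was 2.5% Tween-80 and 2.5% ethanol. Tumor volume (π/6 × L × W²) and body weight measured every 2 days. Inhibition = (1 − treated/control tumor weight) × 100%.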

[3] = Antiproliferative activity against adriamycin resistant human MCF7/ADR cells assessed as inhibition of cell proliferation after 48 hrs by MTT assay; assay type: functional, cell-based; conditions: NCI/ADR-RES
How it was run: (§3)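 Cells grown at 37 °C in humidified 5% CO2. K562, C26 and HCT lines in RPMI-1640; other lines in DMEM; both media with 10% FBS, penicillin and streptomycin. 1000 cells/well seeded, incubated overnight, then compound at various doses for 48 h. MTT added for 4 h, formazan dissolved in DMSO, absorbance read at 590 nm. IC50 from dose–response curves, mean ± SEM of at least three independent experiments.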

Mus musculus [4] = test: Toxicity in human HepG2 cells xenografted Balb/C mouse assessed as mortality level at 5 mg/kg, iv dosed every 2 days for 11 days; assay type: organism-based; set-up: dose 5 mg/kg, route intravenous; conditions: in vivo
How it was run: (§4)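 Female Balb/C or athymic nude mice, 5−6 weeks old, implanted sc in the right flank/armpit with 5 × 10^6 cells in HBSS. Once tumors reached 100 mm3, mice were randomized (6 per group) and dosed with vehicle (2.5% Tween-80, 2.5% ethanol) or drug. Toxicity signs and mortality observed daily. Body weight and caliper tumor volume measured every 2 days.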

Rattus norvegicus [5] = test: Systemic clearance in rat at 15 mg/kg, po; assay type: ADME, organism-based; set-up: dose 15 mg/kg, route oral; conditions: in vivo
[6] = Solubility in PBS solution by nephelometry; assay type: physicochemical
How it was run: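 Maximum soluble concentration in PBS, determined by nephelometry.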

Rattus norvegicus [7] = test: Volume of distribution at steady state in rat at 15 mg/kg, po; assay type: ADME, organism-based; set-up: dose 15 mg/kg, route oral; conditions: in vivo
Mus musculus [8] = test: Toxicity in human HepG2 cells xenografted Balb/C mouse assessed as body weight changes at 25 mg/kg, po dosed every 2 days for 11 days; assay type: organism-based; set-up: dose 25 mg/kg, route oral; conditions: in vivo; how it was run: as §1
Rattus norvegicus [9] = test: AUC in rat at 3 mg/kg, iv; assay type: ADME, organism-based, Plasma; set-up: dose 3 mg/kg, route intravenous; conditions: in vivo
How it was run: (§5)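 Rat pharmacokinetics; oral and intravenous dosing, with group sizes of 5, 5 and 4 rats. Parameters derived: systemic clearance, volume of distribution, area under the plasma concentration–time curve, maximum plasma concentration and percent oral bioavailability.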

HepG2 [10] = test: Antitumor activity against human HepG2 cells xenografted in Balb/C mouse assessed as tumor mass changes at 25 mg/kg, po dosed every 2 days for 11 days; assay type: functional; how it was run: as §2
HepG2 [11] = test: Antiproliferative activity against human HepG2 cells assessed as inhibition of cell proliferation after 48 hrs by MTT assay; assay type: functional, cell-based; conditions: hepg2; how it was run: as §3
Rattus norvegicus [12] = test: Systemic clearance in rat at 3 mg/kg, iv; assay type: ADME, organism-based; set-up: dose 3 mg/kg, route intravenous; conditions: in vivo
[13] = Antitumor activity against human A2780S cells xenografted in Balb/C mouse assessed as tumor mass changes at 10 mg/kg, iv dosed every 2 days for 8 days; assay type: functional, A2780; how it was run: as §2
Mus musculus [14] = test: Toxicity in mouse C26 cells xenografted Balb/C mouse assessed as body weight changes at 10 mg/kg, iv dosed every 2 days for 8 days; assay type: organism-based; set-up: dose 10 mg/kg, route intravenous; conditions: in vivo; how it was run: as §1
[15] = Volume of distribution at steady state in rat at 3 mg/kg, iv; assay type: ADME, organism-based; set-up: dose 3 mg/kg, route intravenous; conditions: in vivo, read-out: Vdss
[16] = Antitumor activity against cisplatin-resistant human […] cells xenografted in Balb/C mouse assessed as tumor mass changes at 10 mg/kg, iv dosed every 2 days for 7 days; assay type: functional, A2780cisR; how it was run: as §2
Mus musculus [17] = test: Toxicity in mouse C26 cells xenografted Balb/C mouse assessed as mortality level at 10 mg/kg, iv dosed every 2 days for 8 days; assay type: organism-based; set-up: dose 10 mg/kg, route intravenous; conditions: in vivo; how it was run: as §4
[18] = Cmax in rat at 3 mg/kg, iv; assay type: ADME, organism-based; set-up: dose 3 mg/kg, route intravenous; conditions: in vivo; how it was run: as §5
[19] = Antitumor activity against mouse C26 cells xenografted in Balb/C mouse assessed as tumor mass changes at 10 mg/kg, iv dosed every 2 days for 8 days; assay type: functional; how it was run: as §2
Rattus norvegicus [20] = test: AUC in rat at 15 mg/kg, po; assay type: ADME, organism-based, Plasma; set-up: dose 15 mg/kg, route oral; conditions: in vivo; how it was run: as §5
Mus musculus [21] = test: Toxicity in human A2780S cells xenografted Balb/C mouse assessed as body weight changes at 10 mg/kg, iv dosed every 2 days for 8 days; assay type: organism-based, A2780; set-up: dose 10 mg/kg, route intravenous; conditions: in vivo; how it was run: as §1
Mus musculus [22] = test: Toxicity in human A2780S cells xenografted Balb/C mouse assessed as mortality level at 10 mg/kg, iv dosed every 2 days for 8 days; assay type: organism-based, A2780; set-up: dose 10 mg/kg, route intravenous; conditions: in vivo; how it was run: as §4
[23] = Oral bioavailability in rat at 15 mg/kg; assay type: ADME, organism-based; conditions: in vivo
[24] = Toxicity in iv dosed BALB/c mouse; assay type: organism-based; conditions: in vivo
How it was run: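 Maximum tolerated dose in BALB/c mice (SPF, 18−22 g, 6−8 weeks, half female and half male). Graded doses given intravenously, n = 4 per dose. Survival and adverse effects recorded every other day after dosing. MTD defined as the largest dose given before one death occurs.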

Mus musculus [25] = test: Toxicity in human HepG2 cells xenografted Balb/C mouse assessed as mortality level at 25 mg/kg, po dosed every 2 days for 11 days; assay type: organism-based; set-up: dose 25 mg/kg, route oral; conditions: in vivo; how it was run: as §4
Mus musculus [26] = test: Toxicity in cisplatin-resistant human […] cells xenografted Balb/C mouse assessed as body weight changes at 10 mg/kg, iv dosed every 2 days for 7 days; assay type: organism-based, A2780cisR; set-up: dose 10 mg/kg, route intravenous; conditions: in vivo; how it was run: as §1
Mus musculus [27] = test: Toxicity in cisplatin-resistant human […] cells xenografted Balb/C mouse assessed as mortality level at 10 mg/kg, iv dosed every 2 days for 7 days; assay type: organism-based, A2780cisR; set-up: dose 10 mg/kg, route intravenous; conditions: in vivo; how it was run: as §4
[28] = Cmax in rat at 15 mg/kg, po; assay type: ADME, organism-based; set-up: dose 15 mg/kg, route oral; conditions: in vivo; how it was run: as §5

COc1cccc2c1C(=O)c1c(O)c3c(c(O)c1C2=O)C[C@@](O)(C(=O)CO)C[C@@H]3O[C@H]1C[C@H](N)[C@H](O)[C@H](C)O1.Cl [DOXORUBICIN HYDROCHLORIDE]
Activity (Mus musculus [1]): 0.5% | Activity (HepG2 [2]): 61% | IC50 [3]: 5.3 µM | Activity (Mus musculus [4]): Non-toxic

COc1ccc(/C=C/C(=O)c2ccc(OC)c3c2OC(C)(C)C=C3)cc1N.Cl
CL (Rattus norvegicus [5]): 7.4 L/h/kg | solubility kinetic [6]: 64 µg/mL | Vdss (Rattus norvegicus [7]): 47 L/kg | Activity (Mus musculus [8]): 7.6% | AUC (Rattus norvegicus [9]): 973 ng·h/mL | Activity (HepG2 [10]): 78% | IC50 (HepG2 [11]): 9 nM | CL (Rattus norvegicus [12]): 3 L/h/kg | Activity [13]: 61% | Activity (Mus musculus [14]): 0.8% | Vd [15]: 31 L/kg | Activity [16]: 51% | Activity (Mus musculus [17]): Non-toxic | Cmax [18]: 1510 ng/mL | Activity [19]: 86% | AUC (Rattus norvegicus [20]): 2260 ng·h/mL | Activity (Mus musculus [21]): -2.5% | Activity (Mus musculus [22]): Non-toxic | bioavailability [23]: 47% | MTD [24]: 250 mg/kg | Activity (Mus musculus [25]): Non-toxic | Activity (Mus musculus [26]): 1% | Activity (Mus musculus [27]): Non-toxic | Cmax [28]: 0.449 µg/mL
